How the values were obtained:
[1] = melting temperature; fluorescence melt of hairpins on a sequencing array, two-state fit, raised by 9.35 °C to match UV melts; settings: sodium 0.088 M
Outline: (§1)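 In 50 mM Na-HEPES pH 8.0 containing 25 mM NaCl, hairpins from the library on a sequenced MiSeq flow cell were imaged for Cy3 fluorescence at 2.5 °C steps up to 60 °C, with Cy3 and quencher oligos annealed. After normalisation to pre-quench Cy3 and to control constructs, two-state fits with bootstrapping gave melting temperature and folding enthalpy. Four replicates were combined by inverse-variance weighting, and fitted temperatures were shifted up by 9.35 °C to match UV melts.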

[2] = folding enthalpy; higher = less favourable; fluorescence melt of hairpins on a sequencing array, two-state fit; settings: sodium 0.088 M
Outline: as §1

Row | Sequence | Tm [1] [°C] | folding enthalpy [2] [kcal/mol]
1 | GCGACAGGAAACTGCCGC (((.(((....))).))) | 55.9 | -46.4
2 | GGGTCGACGAAAGTCCCC (((..(((....)))))) | 38.7 | -17.7
3 | CGGTGGCGGAAACGCCCG (((..(((....)))))) | 47 | -11.5
4 | GTGGGTGGAAACACCTAC ((.((((....)))).)) | 51 | -21.3
5 | GCTTCGCGAAAGCGTGGC ((..(((....)))..)) | 53.3 | -17.4
6 | GATCGTGGAAACACGGTC ((.((((....)))).)) | 52.7 | -29.1
7 | GTGCTGGAAACAGCAC ((((((....)))))) | 67.6 | -33.2
8 | GCGCCTGGAAACAGGCAC (.(((((....))))).) | 47.9 | -11.9
9 | GGCTATGGAAACATAGCC (((((((....))))))) | 66.1 | -37.6
10 | GATCAATCAGTTGATC ((((((....)))))) | 44.4 | -29.6
11 | GCCCTGGGAAACCAGGAC (.(((((....))))).) | 48.6 | -13.7
12 | GTTGCAGGAAACCACAAC ((((..(....)..)))) | 27.4 | -18.2
13 | GGCACCGAAAGGTAAGCC ((((((....)))..))) | 52.6 | -35
14 | GATCTACGAAAGTATATC (((.(((....))).))) | 32.5 | -22.4
15 | GGCTATTCGAAAGAAGCC (((..(((....)))))) | 37.7 | -25.2
16 | GCCAACGAAAGTTTCGGC ((((((....)))..))) | 39 | -18.4
17 | GACTTCCGAAAGGAGGTC (((.(((....))).))) | 54.8 | -36.6
18 | GGAACCGCGAAAGCGTCC (((..(((....)))))) | 26.3 | -7.7
19 | GTACGCTCGAAAGAGTAC (((..(((....)))))) | 34.1 | -21.8
20 | GTGCGAGGAAACTCGTGC (..((((....))))..) | 48.4 | -23.3
21 | GTTTAGGGAAACTTAGAC ((.((.(....).)).)) | 32.8 | -13.6
22 | TTCAGGAAACTGAA (((((....))))) | 35.7 | -13.5
23 | GGTGACGAAAGTCCCACC ((((((....)))..))) | 43.4 | -12.9

Row | Sequence | Tm [1] [°C] | folding enthalpy [2] [kcal/mol]
24 | GAAGACGAAAGTCACTTC ((((((....)))..))) | 35 | -17.5
25 | GTCTTCGAAAGAATAGAC ((((((....)))..))) | 30.7 | -19.5
26 | GTATTCGGAAACGAATAC (((((((....))))))) | 56.8 | -48.2
27 | GATCGACGGTTCGATC ((((((....)))))) | 50.7 | -39.6
28 | GCTGCAGGAAACTGTAGC (((.(((....))).))) | 52 | -34.3
29 | GGCGTTCGAAAGAAGGCC (((.(((....))).))) | 61.1 | -39.4
30 | GATCCTTCCAGGATC ((((((...)))))) | 57.2 | -35.2
31 | GCTCGTCGAAAGACCAGC (((.(((....))).))) | 45.1 | -15.2
32 | GATCTTCAGGAAGATC ((((((....)))))) | 46.8 | -29
33 | GACATGGGAAACTATGTC (((((.(....).))))) | 44.4 | -27.6
34 | GGGATGGGAAACCATCCC (((((((....))))))) | 67.4 | -41.5
35 | GCTCACTCGAAAGAGAGC (((..(((....)))))) | 41.6 | -25.1
36 | GCGATGCGAAAGCACGGC ((..(((....)))..)) | 51.2 | -16.5
37 | GCGTACGAAAGTACTCGC ((((((....)))..))) | 46.5 | -15.6
38 | GATCACATCCGTGATC ((((((....)))))) | 56.6 | -46
39 | GAGAACGGAAACGTCCTC (((.(((....))).))) | 40.2 | -24.5
40 | GGGTCTGGAAACAGATCC ((.((((....)))).)) | 51.9 | -43.7
41 | GCGTTACGAAAGTACCGC (((.(((....))).))) | 53.7 | -31.3
42 | GAACACCGAAAGGTCTTC (((.(((....))).))) | 35.2 | -15.2
43 | GCAGTCGAAAGACATTGC ((((((....)))..))) | 38.1 | -17.1
44 | GCGTGTGACGC ((((...)))) | 53.4 | -23.8
45 | GTGGACGGAAACGTCCGC (.(((((....))))).) | 62 | -18.4
46 | GCGTGGCGAAAGCCCAGC ((..(((....)))..)) | 56.2 | -18.3
